{"source": "ChEMBL document CHEMBL4715734", "about": "“Discovery of the Potent and Selective M1 PAM-Agonist N-[(3R,4S)-3-Hydroxytetrahydro-2H-pyran-4-yl]-5-methyl-4-[4-(1,3-thiazol-4-yl)benzyl]pyridine-2-carboxamide (PF-06767832): Evaluation of Efficacy and Cholinergic Side Effects” (J Med Chem, 2016)", "key": {"[1]": {"test": "Toxicity in male Beagle dog assessed as effect on cardiac contractility at 3 mg/kg, po administered as single dose observed upto 9 hrs post last dose by telemetry", "type": "organism-based, Canis lupus familiaris", "conditions": "in vivo", "procedure,_shortened": "(§1)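 Crossover telemetry study in dogs at three oral doses (0.3, 1 and 3 mg/kg), N=4. Endpoints were blood pressure, maximum systolic left ventricular pressure, LV +dP/dt max, activity, heart rate, and RR, QT and QTc intervals, followed up to 9 h post dose.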"}, "[2]": {"test": "Toxicity in male Beagle dog assessed as effect on heart rate at 3 mg/kg, po observed upto 9 hrs post last dose by telemetry", "type": "organism-based, Canis lupus familiaris", "conditions": "in vivo", "procedure,_shortened": "as §1"}, "[3]": {"test": "Toxicity in dog assessed as emesis at 45 mg/kg, po using spray-dried dispersion formulation measured after 45 mins", "type": "organism-based, Canis lupus familiaris", "conditions": "in vivo, 0.75 h", "procedure,_shortened": "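Dogs received single escalating oral doses as a spray-dried dispersion (10% drug loading with HPMCAS-M). The dispersion was suspended in 0.5 wt% methylcellulose/0.5 wt% HPMCAS in 20 mM tris buffer, pH 7.4. One dog per sex per dose was used, and clinical signs were recorded.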"}, "[4]": {"test": "Toxicity in dog assessed as salivation at 45 mg/kg, po using spray-dried dispersion formulation measured after 45 mins", "type": "organism-based, Canis lupus familiaris", "conditions": "in vivo, 0.75 h"}, "[5]": {"test": "Toxicity in dog assessed as induction of watery feces at 5 mg/kg, po using spray-dried dispersion formulation", "type": "organism-based, Canis lupus familiaris", "conditions": "in vivo"}, "[6]": {"test": "Toxicity in dog assessed as salivation at 3 mg/kg, po using spray-dried dispersion formulation", "type": "organism-based, Canis lupus familiaris", "conditions": "in vivo"}, "[7]": {"test": "fAUC (0 to 24 hrs) in rat at 15 mg/kg, po administered for 14 days", "type": "ADME, organism-based", "conditions": "in vivo, 336 h, time 14 day", "procedure,_shortened": "(§2)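 2-week repeat oral dosing in rats, 0.5% methylcellulose formulation; N=4/sex/dose; doses 3, 10, 30 (males)/15 (females) mg/kg; unbound exposures reported per dose and sex.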"}, "[8]": {"test": "fAUC (0 to 24 hrs) in rat at 3 mg/kg, po administered for 14 days", "type": "ADME, organism-based", "conditions": "in vivo, 336 h, time 14 day", "procedure,_shortened": "as §2"}, "[9]": {"test": "fCmax in rat at 15 mg/kg, po administered for 14 days", "type": "ADME, organism-based", "conditions": "in vivo, 336 h, time 14 day", "procedure,_shortened": "as §2"}, "[10]": {"test": "Unbound plasma concentration in scopolamine-induced Wistar rat model at 1 mg/kg, po measured after 1 hr", "type": "ADME, organism-based", "conditions": "in vivo", "procedure,_shortened": "(§3)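 Plasma sampled 1 h after oral dosing in satellite animals (N=2/dose) given the same dosing solution as the water-maze study (suspension in 0.5% methylcellulose in water); unbound concentration reported as the group average.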"}, "[11]": {"test": "Unbound plasma concentration in scopolamine-induced Wistar rat model at 0.32 mg/kg, po measured after 1 hr", "type": "ADME, organism-based", "conditions": "in vivo", "procedure,_shortened": "as §3"}, "[12]": {"test": "Unbound plasma concentration in amphetamine-induced C57BL/6J mouse model of hyperlocomotion at 0.32 mg/kg, sc measured after 1 hr", "type": "ADME, organism-based", "conditions": "in vivo", "procedure,_shortened": "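Satellite PK animals from the mouse aLMA study, N=2/dose. Dosed subcutaneously with a solution in 5/15/80 DMSO/Solutol/water. Plasma and brain were sampled at T = 1 h.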"}, "[13]": {"test": "Unbound brain concentration in CD-1 mouse at 1 mg/kg, sc measured after 2 hrs by LC-MS/MS analysis", "type": "ADME, organism-based", "conditions": "in vivo"}, "[14]": {"test": "Unbound plasma concentration in CD-1 mouse at 1 mg/kg, sc measured after 2 hrs by LC-MS/MS analysis", "type": "ADME, organism-based", "conditions": "in vivo"}, "[15]": {"biological_target": "T1, Muscarinic acetylcholine receptor M2 (Homo sapiens, UniProt P08172)", "T1 sequence (P08172 whole entry)": "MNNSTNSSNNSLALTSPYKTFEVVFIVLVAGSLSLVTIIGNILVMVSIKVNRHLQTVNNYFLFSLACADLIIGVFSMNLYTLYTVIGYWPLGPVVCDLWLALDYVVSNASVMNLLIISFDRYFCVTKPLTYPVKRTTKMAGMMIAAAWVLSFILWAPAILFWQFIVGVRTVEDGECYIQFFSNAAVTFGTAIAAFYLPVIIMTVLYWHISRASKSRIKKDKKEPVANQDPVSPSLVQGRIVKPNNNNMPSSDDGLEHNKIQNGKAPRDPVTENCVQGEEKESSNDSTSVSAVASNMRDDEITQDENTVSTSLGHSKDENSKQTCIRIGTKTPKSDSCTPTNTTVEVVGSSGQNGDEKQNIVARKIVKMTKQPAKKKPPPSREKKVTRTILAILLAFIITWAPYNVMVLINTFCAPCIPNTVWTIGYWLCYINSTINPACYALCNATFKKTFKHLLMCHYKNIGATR", "test": "Positive allosteric modulation of muscarinic M2 receptor (unknown origin) assessed as increase in ACh-induced displacement of [3H]-NMS from M2 receptor", "procedure,_shortened": "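Cell lines expressing M2 or M3 were used for [3H]NMS binding. Inhibition of binding by ACh was measured in the presence of fixed compound concentrations of 10, 3, 1, 0.3, 0.1 and 0 µM.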"}, "[16]": {"biological_target": "T2, Muscarinic acetylcholine receptor M1 (Homo sapiens, UniProt P11229)", "T2 sequence (P11229 whole entry)": "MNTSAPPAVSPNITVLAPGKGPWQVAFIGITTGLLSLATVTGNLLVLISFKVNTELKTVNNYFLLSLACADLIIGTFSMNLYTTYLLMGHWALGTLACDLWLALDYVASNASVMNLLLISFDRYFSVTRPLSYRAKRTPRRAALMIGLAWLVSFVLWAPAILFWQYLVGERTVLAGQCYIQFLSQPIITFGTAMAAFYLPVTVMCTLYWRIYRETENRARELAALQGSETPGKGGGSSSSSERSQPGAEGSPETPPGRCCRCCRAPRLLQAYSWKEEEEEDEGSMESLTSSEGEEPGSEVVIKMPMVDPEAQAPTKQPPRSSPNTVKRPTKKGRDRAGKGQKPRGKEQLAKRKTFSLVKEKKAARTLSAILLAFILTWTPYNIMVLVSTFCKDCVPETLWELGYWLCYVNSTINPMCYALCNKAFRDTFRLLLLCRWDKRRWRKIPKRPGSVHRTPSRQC", "test": "Partial agonist activity at muscarinic M1 receptor (unknown origin) assessed as recruitment of beta-arrestin by Path Hunter assay", "type": "cell-based, CHO"}, "[17]": {"test": "Ratio of fAUC in monkey brain to plasma", "type": "ADME, cell-free, Macaca mulatta", "conditions": "rhesus monkey, brain and plasma; read-out: Ratio AUC"}, "[18]": {"test": "Oral bioavailability in dog at 0.5 mg/kg", "type": "ADME, organism-based, Canis lupus familiaris", "conditions": "in vivo"}, "[19]": {"test": "Half-life in rat at 0.5 mg/kg, po or 1 mg/kg, iv", "type": "ADME, organism-based", "conditions": "in vivo"}, "[20]": {"test": "Toxicity in rat assessed as histopathological changes at 3 to 30 mg/kg, po administered for 14 days", "type": "organism-based", "conditions": "in vivo, 336 h, dose 3-30 mg/kg, time 14 day", "procedure,_shortened": "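Two-week repeat-dose toxicity study in rats. Oral dosing in 0.5% methylcellulose at 3, 10, 30 (males)/15 (females) mg/kg, N=4/sex/dose. Food intake, body weight gain and histopathology were assessed.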"}, "[21]": {"test": "Toxicity in dog at 1 mg/kg, po using spray-dried dispersion formulation", "type": "organism-based, Canis lupus familiaris", "conditions": "in vivo"}, "[22]": {"test": "Toxicity in male rat assessed as increase in food intake at 30 mg/kg, po administered for 14 days", "conditions": "in vivo, 336 h"}, "[23]": {"test": "Toxicity in male rat assessed as increase in body weight at 30 mg/kg, po administered for 14 days", "conditions": "in vivo, 336 h"}, "Rattus norvegicus": {"tested_on": "Rattus norvegicus", "test": "Reversal of scopolamine-induced spatial learning in Wistar rat model at 0.32 mg/kg, po administered 15 min before training followed by 30 mins later administration with scopolamine measured after 24 hrs by Morris water maze test"}}, "note": "Calls of active or inactive are those of the source. The rule behind the calls is not given here."}
{"compound": "Cc1cnc(C(=O)N[C@H]2CCOC[C@@H]2O)cc1Cc1ccc(-c2cscn2)cc1", "values": [{"measurement": "Activity", "setting": "[1]", "result": "Toxic"}, {"measurement": "Activity", "setting": "[2]", "result": 25, "unit": "bpm"}, {"measurement": "Activity", "setting": "[3]", "result": "Toxic"}, {"measurement": "Activity", "setting": "[4]", "result": "Toxic"}, {"measurement": "Activity", "setting": "[5]", "result": "Toxic"}, {"measurement": "Activity", "setting": "[6]", "result": "Toxic"}, {"measurement": "fAUC", "setting": "[7]", "result": 9.768, "unit": "µM·h"}, {"measurement": "fAUC", "setting": "[8]", "result": 1856, "unit": "nM·h"}, {"measurement": "fCmax", "setting": "[9]", "result": 708, "unit": "nM"}, {"measurement": "Cp(f)", "setting": "[10]", "result": 19.6, "unit": "nM"}, {"measurement": "Cp(f)", "setting": "[11]", "result": 3.7, "unit": "nM"}, {"measurement": "Cp(f)", "setting": "[12]", "result": 23.4, "unit": "nM"}, {"measurement": "Drug uptake(free)", "setting": "[13]", "result": 14.3, "unit": "nM"}, {"measurement": "Cp(f)", "setting": "[14]", "result": 42.1, "unit": "nM"}, {"measurement": "Activity", "setting": "[15]", "result": "Not Active"}, {"measurement": "EC50", "setting": "[16]", "result": 3.9, "unit": "µM"}, {"measurement": "Kp uu", "setting": "[17]", "result": 0.51}, {"measurement": "bioavailability", "setting": "[18]", "result": 43, "unit": "%"}, {"measurement": "half-life", "setting": "[19]", "result": 335, "unit": "min"}, {"measurement": "Activity", "setting": "[20]", "result": "Non-Toxic"}, {"measurement": "Activity", "setting": "[21]", "result": "Non-Toxic"}, {"measurement": "Activity", "setting": "[22]", "result": "Non-Toxic"}, {"measurement": "Activity", "setting": "[23]", "result": "Non-Toxic"}, {"measurement": "Activity", "setting": "Rattus norvegicus", "result": "Active"}]}
